{
  "source": "ChEMBL document CHEMBL3297742",
  "about": "“Tetrahydronaphthyridine and dihydronaphthyridinone ethers as positive allosteric modulators of the metabotropic glutamate receptor 5 (mGlu₅)” (J Med Chem, 2014)",
  "key": {"Rattus norvegicus [1]": {"test_system": "Rattus norvegicus", "experiment": "Antipsychotic activity in po dosed Sprague-Dawley rat assessed as reversal of amphetamine-induced hyperlocomotion administered for 30 mins prior to amphetamine challenge for 60 mins", "type": "functional, organism-based", "summary_of_the_method": "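Male Sprague–Dawley rats (250–375 g), food-deprived overnight, habituated 30 min in locomotor chambers. Compound given po (3–100 mg/kg in 20% HP-β-CD, pH 6–7, ≤10 mL/kg) 30 min before amphetamine 1 mg/kg sc, then monitored 60 min (120 min total). Photobeam breaks over 60–120 min give percent reversal against the vehicle+amphetamine group, mean ± SE, n = 6–8.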"}, "Rattus norvegicus [2]": {"test_system": "Rattus norvegicus", "experiment": "AUC (0 to 24 hrs) in Sprague-Dawley rat plasma at 10 mg/kg, po", "type": "ADME, organism-based", "design": "time < 24 hr, dose 10 mg/kg, route oral", "conditions": "in vivo"}, "[3]": {"experiment": "Kinetic solubility of the compound in buffer at pH 7.4", "type": "physicochemical", "summary_of_the_method": "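Kinetic aqueous solubility measured in buffers at pH 2, 4 and 7.4.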"}, "Cytochrome P450 1A2": {"target": "T1, Cytochrome P450 1A2 (Homo sapiens, UniProt P05177)", "T1 sequence (P05177 whole entry)": "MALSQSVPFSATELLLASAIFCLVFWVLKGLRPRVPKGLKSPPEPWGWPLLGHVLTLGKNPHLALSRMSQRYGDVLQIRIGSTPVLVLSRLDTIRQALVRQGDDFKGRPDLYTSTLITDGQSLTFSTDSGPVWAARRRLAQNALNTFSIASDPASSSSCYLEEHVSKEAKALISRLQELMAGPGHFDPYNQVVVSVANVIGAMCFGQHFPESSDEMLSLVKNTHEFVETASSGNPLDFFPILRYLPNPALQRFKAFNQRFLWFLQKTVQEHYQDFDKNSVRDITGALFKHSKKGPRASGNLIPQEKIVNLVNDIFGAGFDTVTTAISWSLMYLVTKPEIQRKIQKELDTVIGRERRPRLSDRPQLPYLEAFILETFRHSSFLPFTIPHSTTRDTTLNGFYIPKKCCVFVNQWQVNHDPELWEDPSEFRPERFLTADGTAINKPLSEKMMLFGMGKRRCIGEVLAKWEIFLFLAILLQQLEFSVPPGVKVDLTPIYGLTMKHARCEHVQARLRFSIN", "experiment": "Inhibition of CYP1A2 in human liver microsomes", "type": "ADME", "summary_of_the_method": "(§1)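 CYP1A2, 2C9, 2D6 and 3A4 inhibition measured together in a cocktail assay with human liver microsomes and known probe substrates; IC50 determined.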"}, "[4]": {"target": "Metabotropic glutamate receptor 2 (Rattus norvegicus, UniProt P31421)", "sequence (P31421 whole entry)": "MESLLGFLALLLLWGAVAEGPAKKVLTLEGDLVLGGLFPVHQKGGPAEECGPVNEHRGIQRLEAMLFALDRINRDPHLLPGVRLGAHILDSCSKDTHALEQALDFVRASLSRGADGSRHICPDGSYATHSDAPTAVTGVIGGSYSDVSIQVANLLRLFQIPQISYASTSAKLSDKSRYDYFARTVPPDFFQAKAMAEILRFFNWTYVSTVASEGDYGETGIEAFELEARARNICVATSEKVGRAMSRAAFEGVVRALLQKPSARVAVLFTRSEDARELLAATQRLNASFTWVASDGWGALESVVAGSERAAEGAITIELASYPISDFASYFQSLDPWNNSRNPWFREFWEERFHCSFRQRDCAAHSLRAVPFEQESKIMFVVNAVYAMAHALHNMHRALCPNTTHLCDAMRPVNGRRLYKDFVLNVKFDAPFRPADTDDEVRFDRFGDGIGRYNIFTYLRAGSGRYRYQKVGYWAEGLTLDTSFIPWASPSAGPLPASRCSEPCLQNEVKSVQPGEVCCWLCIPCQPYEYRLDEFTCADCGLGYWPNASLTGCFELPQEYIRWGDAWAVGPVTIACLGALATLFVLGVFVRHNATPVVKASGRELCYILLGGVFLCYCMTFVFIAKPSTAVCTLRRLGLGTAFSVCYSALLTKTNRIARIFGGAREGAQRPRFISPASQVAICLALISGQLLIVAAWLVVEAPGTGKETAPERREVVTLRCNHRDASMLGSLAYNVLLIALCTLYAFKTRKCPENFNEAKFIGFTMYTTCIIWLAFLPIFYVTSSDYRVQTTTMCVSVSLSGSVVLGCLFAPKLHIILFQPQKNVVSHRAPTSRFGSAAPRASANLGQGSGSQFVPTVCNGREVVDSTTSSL", "experiment": "Positive allosteric modulator activity at rat mGlu2 receptor expressed in HEK293 cells assessed as glutamate-induced GIRK channel-mediated thallium flux treated 140s prior to gluatamate challenge by fluorescence analysis", "type": "cell-based", "summary_of_the_method": "(§2)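 HEK293-GIRK cells expressing rat mGlu2, 3, 4, 6, 7 or 8, 15000 cells/well. Vehicle or 10 µM compound added, then 140 s later a glutamate CRC (L-AP4 for mGlu7) in thallium buffer (12 mM thallium sulfate, 10 mM HEPES). Thallium flux through GIRK read by fluorescence.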"}, "[5]": {"target": "Metabotropic glutamate receptor 4 (Rattus norvegicus, UniProt P31423)", "sequence (P31423 whole entry)": "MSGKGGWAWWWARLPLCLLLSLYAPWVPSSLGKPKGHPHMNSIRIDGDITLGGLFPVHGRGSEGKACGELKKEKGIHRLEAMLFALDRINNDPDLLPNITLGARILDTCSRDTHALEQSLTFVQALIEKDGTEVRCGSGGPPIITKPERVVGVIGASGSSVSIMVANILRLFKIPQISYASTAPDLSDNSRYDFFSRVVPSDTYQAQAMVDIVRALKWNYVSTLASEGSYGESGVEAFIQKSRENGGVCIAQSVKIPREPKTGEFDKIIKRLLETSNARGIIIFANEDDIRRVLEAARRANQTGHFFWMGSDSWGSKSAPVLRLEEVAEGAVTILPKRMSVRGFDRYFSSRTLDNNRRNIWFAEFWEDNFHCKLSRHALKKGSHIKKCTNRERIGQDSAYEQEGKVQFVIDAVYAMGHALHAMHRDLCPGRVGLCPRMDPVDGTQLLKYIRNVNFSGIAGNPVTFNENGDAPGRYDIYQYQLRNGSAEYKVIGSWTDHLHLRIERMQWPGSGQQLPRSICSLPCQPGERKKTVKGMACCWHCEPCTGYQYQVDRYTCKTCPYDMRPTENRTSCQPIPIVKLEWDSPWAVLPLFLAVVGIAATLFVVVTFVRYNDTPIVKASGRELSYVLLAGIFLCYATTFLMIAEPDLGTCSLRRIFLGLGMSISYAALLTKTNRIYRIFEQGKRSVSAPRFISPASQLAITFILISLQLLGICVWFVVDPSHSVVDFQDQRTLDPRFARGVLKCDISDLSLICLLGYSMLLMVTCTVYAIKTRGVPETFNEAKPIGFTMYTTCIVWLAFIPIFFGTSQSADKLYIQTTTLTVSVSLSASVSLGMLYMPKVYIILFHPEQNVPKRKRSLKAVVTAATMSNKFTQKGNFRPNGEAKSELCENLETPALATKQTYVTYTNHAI", "experiment": "Positive allosteric modulator activity at rat mGlu4 receptor expressed in HEK293 cells assessed as glutamate-induced GIRK channel-mediated thallium flux treated 140s prior to gluatamate challenge by fluorescence analysis", "type": "cell-based", "summary_of_the_method": "as §2"}, "[6]": {"target": "Metabotropic glutamate receptor 8 (Rattus norvegicus, UniProt P70579)", "sequence (P70579 whole entry)": "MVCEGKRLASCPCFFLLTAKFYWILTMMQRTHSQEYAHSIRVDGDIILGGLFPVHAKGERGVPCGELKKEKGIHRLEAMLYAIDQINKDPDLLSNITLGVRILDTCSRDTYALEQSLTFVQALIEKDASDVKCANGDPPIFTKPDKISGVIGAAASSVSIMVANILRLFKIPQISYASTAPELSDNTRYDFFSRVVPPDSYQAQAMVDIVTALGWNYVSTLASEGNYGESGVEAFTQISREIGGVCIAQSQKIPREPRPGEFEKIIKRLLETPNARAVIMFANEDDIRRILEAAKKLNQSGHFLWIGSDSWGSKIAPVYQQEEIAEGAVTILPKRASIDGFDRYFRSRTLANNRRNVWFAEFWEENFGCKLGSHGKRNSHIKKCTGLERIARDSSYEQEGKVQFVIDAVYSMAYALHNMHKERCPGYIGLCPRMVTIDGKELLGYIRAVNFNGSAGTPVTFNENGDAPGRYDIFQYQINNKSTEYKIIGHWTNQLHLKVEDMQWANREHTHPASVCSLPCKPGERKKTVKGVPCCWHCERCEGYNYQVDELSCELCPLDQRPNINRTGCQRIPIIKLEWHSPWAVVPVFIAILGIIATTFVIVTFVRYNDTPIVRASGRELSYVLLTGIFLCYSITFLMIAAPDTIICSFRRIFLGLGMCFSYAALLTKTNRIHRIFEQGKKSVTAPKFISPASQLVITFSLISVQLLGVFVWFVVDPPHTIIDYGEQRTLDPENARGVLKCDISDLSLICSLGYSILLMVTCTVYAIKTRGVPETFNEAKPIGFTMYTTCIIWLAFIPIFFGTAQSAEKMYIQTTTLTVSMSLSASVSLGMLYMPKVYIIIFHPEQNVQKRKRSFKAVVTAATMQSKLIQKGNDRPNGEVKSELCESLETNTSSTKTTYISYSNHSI", "experiment": "Positive allosteric modulator activity at rat mGlu8 receptor expressed in HEK293 cells assessed as glutamate-induced GIRK channel-mediated thallium flux treated 140s prior to glutamate challenge by fluorescence analysis", "type": "cell-based", "summary_of_the_method": "as §2"}, "[7]": {"target": "Metabotropic glutamate receptor 5 (Rattus norvegicus, UniProt P31424)", "sequence (P31424 whole entry)": "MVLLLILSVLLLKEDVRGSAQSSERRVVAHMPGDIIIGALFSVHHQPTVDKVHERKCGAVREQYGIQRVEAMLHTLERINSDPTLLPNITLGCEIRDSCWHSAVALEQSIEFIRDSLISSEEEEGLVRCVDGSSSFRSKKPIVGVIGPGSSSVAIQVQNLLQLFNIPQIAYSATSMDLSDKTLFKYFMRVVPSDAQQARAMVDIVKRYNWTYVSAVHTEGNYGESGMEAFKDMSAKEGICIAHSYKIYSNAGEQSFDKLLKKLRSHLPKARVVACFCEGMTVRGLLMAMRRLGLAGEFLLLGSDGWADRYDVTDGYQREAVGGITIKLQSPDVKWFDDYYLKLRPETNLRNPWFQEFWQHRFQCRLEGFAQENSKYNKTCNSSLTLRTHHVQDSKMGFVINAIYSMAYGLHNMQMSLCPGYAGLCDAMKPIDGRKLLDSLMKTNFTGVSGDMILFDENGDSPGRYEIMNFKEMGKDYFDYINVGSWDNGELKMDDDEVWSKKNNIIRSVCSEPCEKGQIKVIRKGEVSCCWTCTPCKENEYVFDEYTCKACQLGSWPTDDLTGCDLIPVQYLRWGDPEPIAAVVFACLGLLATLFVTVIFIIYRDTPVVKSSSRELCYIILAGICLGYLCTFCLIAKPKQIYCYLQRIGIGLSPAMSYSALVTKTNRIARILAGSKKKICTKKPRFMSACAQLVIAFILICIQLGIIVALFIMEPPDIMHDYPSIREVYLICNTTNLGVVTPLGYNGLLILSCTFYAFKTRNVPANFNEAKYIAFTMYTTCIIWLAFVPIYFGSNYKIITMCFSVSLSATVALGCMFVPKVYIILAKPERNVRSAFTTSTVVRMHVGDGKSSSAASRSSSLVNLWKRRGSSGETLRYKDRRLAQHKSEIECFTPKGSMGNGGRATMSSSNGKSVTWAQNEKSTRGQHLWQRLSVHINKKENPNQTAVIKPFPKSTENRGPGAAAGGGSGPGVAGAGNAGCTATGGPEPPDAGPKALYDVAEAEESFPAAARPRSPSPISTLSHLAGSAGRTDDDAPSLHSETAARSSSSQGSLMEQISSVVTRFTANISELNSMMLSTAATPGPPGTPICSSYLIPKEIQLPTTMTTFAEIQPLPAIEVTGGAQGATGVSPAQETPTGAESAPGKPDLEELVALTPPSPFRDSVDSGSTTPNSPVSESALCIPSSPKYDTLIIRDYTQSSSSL", "experiment": "Positive allosteric modulator activity at rat mGlu5 receptor expressed in HEK293 cells assessed as potentiation of glutamate-induced calcium mobilization by fluorescence assay", "type": "functional, cell-based", "conditions": "read-out: EC50", "summary_of_the_method": "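HEK293 cells stably expressing rat mGlu5, 15000 cells/well, grown overnight, loaded with 1 µM Fluo-4AM for 50 min at 37 °C in HBSS/20 mM HEPES/2.5 mM probenecid pH 7.4. Compound added, then an EC20 of glutamate 140 s later and an EC80 90–120 s after that. Fluorescence over basal normalized to maximal glutamate response (100 µM glutamate); compound at up to 30 µM; ≥3 independent determinations.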"}, "[8]": {"target": "Metabotropic glutamate receptor 1 (Rattus norvegicus, UniProt P23385)", "experiment": "Positive allosteric modulator activity at rat mGlu1 receptor expressed in HEK293 cells assessed as glutamate-induced calcium mobilization treated 140s prior to glutamate challenge by fluorescence assay", "type": "functional, cell-based", "summary_of_the_method": "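HEK293 cells stably expressing rat mGlu1, 20000 cells/well, Fluo-4AM calcium flux. Vehicle or 10 µM compound (final) added, then a glutamate concentration–response curve 140 s later.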"}, "[9]": {"experiment": "Tmax in Sprague-Dawley rat at 10 mg/kg, po", "type": "ADME, organism-based", "design": "dose 10 mg/kg, route oral", "conditions": "in vivo"}, "Rattus norvegicus [10]": {"test_system": "Rattus norvegicus", "experiment": "Toxicity in Sprague-Dawley rat assessed as motor output at 30 to 100 mg/kg, po after 30 mins by rotarod test", "type": "organism-based", "design": "dose 30-100 mg/kg, route oral", "conditions": "in vivo, 0.5 h", "summary_of_the_method": "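Male Sprague–Dawley rats (250–300 g) trained twice on a 20 rpm rotarod (120 s trials); animals below 85 s at baseline were excluded. Rats received 30, 56.6 or 100 mg/kg po in 20% HP-β-CD or vehicle (n = 6) and were tested 30 min later in a 120 s trial; time on the rod was recorded, with a 120 s cutoff.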"}, "Plasma": {"test_system": "Plasma", "experiment": "Fraction unbound in rat plasma", "type": "ADME, cell-free"}, "[11]": {"experiment": "Solubility of the compound in fasted simulated intestinal fluid at pH 7.2 after 24 hrs", "type": "ADME", "conditions": "simulated gi fluid, pH 7.2, 24 h", "summary_of_the_method": "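Solubility in fasted simulated intestinal fluid (FaSSIF), pH 7.2.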"}, "Cytochrome P450 2D6": {"target": "Cytochrome P450 2D6 (Homo sapiens, UniProt P10635)", "sequence (P10635 whole entry)": "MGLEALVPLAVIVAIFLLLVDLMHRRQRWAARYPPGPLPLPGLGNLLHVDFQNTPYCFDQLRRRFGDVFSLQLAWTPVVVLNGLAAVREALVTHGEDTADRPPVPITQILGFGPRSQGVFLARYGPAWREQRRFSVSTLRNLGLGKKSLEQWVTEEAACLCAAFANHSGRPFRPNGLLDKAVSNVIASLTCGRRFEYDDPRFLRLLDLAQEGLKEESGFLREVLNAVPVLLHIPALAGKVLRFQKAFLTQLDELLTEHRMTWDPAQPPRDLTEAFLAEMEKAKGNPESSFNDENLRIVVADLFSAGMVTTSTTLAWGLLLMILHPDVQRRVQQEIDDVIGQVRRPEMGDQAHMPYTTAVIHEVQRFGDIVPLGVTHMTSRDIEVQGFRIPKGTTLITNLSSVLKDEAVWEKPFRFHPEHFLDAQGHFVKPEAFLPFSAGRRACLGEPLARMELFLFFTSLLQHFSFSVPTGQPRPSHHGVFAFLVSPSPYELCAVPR", "experiment": "Inhibition of CYP2D6 in human liver microsomes", "type": "ADME", "summary_of_the_method": "as §1"}, "Rattus norvegicus [12]": {"test_system": "Rattus norvegicus", "experiment": "Antipsychotic activity in Sprague-Dawley rat assessed as reversal of amphetamine-induced hyperlocomotion at 100 mg/kg, po administered for 30 mins prior to amphetamine challenge for 60 mins", "type": "functional", "summary_of_the_method": "(§3)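 Male Sprague–Dawley rats (250–375 g), food-deprived the evening before, were habituated 30 min in locomotor chambers. They were then dosed po with vehicle (20% HP-β-CD in water, pH 6–7, max 10 mL/kg) or test article, followed 30 min later by amphetamine 1 mg/kg sc, n = 6–8 per group. Photobeam breaks were counted per 5 min over 120 min. Percent reversal used t = 60–120 totals versus the vehicle + amphetamine group, reported as mean ± SE.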"}, "[13]": {"experiment": "Retention time of the compound by LCMS analysis", "type": "physicochemical"}, "[14]": {"experiment": "Ratio of unbound drug level in brain to plasma in rat", "type": "ADME, cell-free", "summary_of_the_method": "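Kp,uu derived from the in vivo brain:plasma ratio and in vitro rat fu,plasma/fu,brain, with the binding values from rat plasma protein and rat brain homogenate binding experiments.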"}, "Rattus norvegicus [15]": {"test_system": "Rattus norvegicus", "experiment": "Reversal of amphetamine-induced hyperlocomotion in Sprague-Dawley rat at 56.6 mg/kg, po administered for 30 mins prior to amphetamine challenge for 60 mins", "type": "functional", "summary_of_the_method": "as §3"}, "[16]": {"experiment": "Half life in rat at 1 mg/kg, iv and 10 mg/kg, po", "type": "ADME, organism-based", "conditions": "in vivo", "summary_of_the_method": "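Rat pharmacokinetics with 1 mg/kg IV and 10 mg/kg PO dosing; oral arm given in 0.5% methyl cellulose (1 mg/mL, noncrossover) to male Sprague–Dawley rats.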"}},
  "data": [
    {"smiles": "O=C1NCCc2nc(OCc3cccc(F)c3)ccc21", "values": [
      {"measurement": "inhibition", "setting": "Rattus norvegicus [1]", "result": "Dose-dependent effect"},
      {"measurement": "AUC", "setting": "Rattus norvegicus [2]", "result": 6.2, "unit": "µM·h"},
      {"measurement": "Kinetic_solubility", "setting": "[3]", "result": 28, "unit": "µM"},
      {"measurement": "IC50", "setting": "Cytochrome P450 1A2", "result": 25.7, "unit": "µM"},
      {"measurement": "EC50", "setting": "[4]", "result": "> 10", "unit": "µM"},
      {"measurement": "EC50", "setting": "[5]", "result": "> 10", "unit": "µM"},
      {"measurement": "EC50", "setting": "[6]", "result": "> 10", "unit": "µM"},
      {"measurement": "EC50", "setting": "[7]", "result": 0.225, "unit": "µM"},
      {"measurement": "EC50", "setting": "[8]", "result": "> 10", "unit": "µM"},
      {"measurement": "Tmax", "setting": "[9]", "result": 30, "unit": "min"},
      {"measurement": "Activity", "setting": "Rattus norvegicus [10]", "result": "Non-toxic"},
      {"measurement": "Fu", "setting": "Plasma", "result": 0.034},
      {"measurement": "solubility", "setting": "[11]", "result": 31, "unit": "µg/mL"},
      {"measurement": "IC50", "setting": "Cytochrome P450 2D6", "result": "> 30", "unit": "µM"},
      {"measurement": "inhibition in vivo at 100 mg/kg", "setting": "Rattus norvegicus [12]", "result": 55, "unit": "%"},
      {"measurement": "Retention_time", "setting": "[13]", "result": 0.736, "unit": "min"},
      {"measurement": "K(p,uu,brain)", "setting": "[14]", "result": 1.1},
      {"measurement": "inhibition in vivo at 56.6 mg/kg", "setting": "Rattus norvegicus [15]", "result": "> 30", "unit": "%"},
      {"measurement": "half-life", "setting": "[16]", "result": 18, "unit": "min"}
    ]}
  ]
}
